The source of these data is publication PMC4841444 (Lipids, 2015).

The structures appear in SMILES notation.

A short description of series [1]: Cytotoxicity against PBMC. The format is cell-based. Conditions: human, peripheral blood mononuclear cells (PBMC). In short, it runs like this:
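PBMCs from healthy volunteers, grown in IL-2-supplemented medium, seeded at 20,000 cells/well and exposed to fatty acids at 5–500 µM final. Incubation 3 days at 37 °C in humidified 5% CO2. Viability read by MTT.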

The target in another series is recombinant HIV-1-RT (Human immunodeficiency virus type 1 group M subtype B, UniProt P03366). Put plainly: Reverse Transcriptase Colorimetric Assay. It is filed as biochemical.
The next series has as its system HIV-1 RT. Conditions: read-out: IC50 against HIV-1 RT; non-competitive inhibitor; cited from earlier work.

Consider `CCCCCCCCCCCCCCC/C=C\CCCCCCCC(=O)O` [2b, (9Z)-9-Pentacosenoic acid], for which, in series [1], the IC50 – broadly, the concentration at which inhibition is half-maximal – at 3 days was above 500 µM. The IC50 at recombinant HIV-1-RT was 54 ± 1 µM. With `CCCCCCCC/C=C\CCCCCCCCCCCCCC(=O)O` [Nervonic acid, cis-15-tetracosenoic acid], the IC50 was 4.8 µM in the series on HIV-1 RT and 12 ± 1 µM at recombinant HIV-1-RT. Besides, the IC50 at 3 days in series [1] is above 500 µM.

For the compound `CCCCCCCCCCCCCC#CCCCCC(=O)O` [6-Icosynoic acid], the IC50 at recombinant HIV-1-RT was above 1000 µM.

`CCCCCCCCCCCCCCCCCCCCCCCCC(=O)O` [Pentacosanoic acid]: the “inhibition of the HIV-1 RT enzyme (in words)” value at recombinant HIV-1-RT (recombinant HIV-1 RT, colorimetric assay) is recorded as “does not inhibit HIV-1 RT at all”. In turn, `CCCCCCCCCCCCCCCC#CCCCCCCCC(=O)O` [1b, 9-Pentacosynoic acid] returned an IC50 at 3 days in series [1] above 500 µM. On to `CCCCCCCCCCCCCCCC(=O)O` [Palmitic acid], for which the IC50 at recombinant HIV-1-RT is above 1000 µM. `CCCCCCCCCCCCCCCCCCCC#CCCCC(=O)O` [1a, 5-Pentacosynoic acid]: the IC50 at 3 days in series [1] is above 500 µM. Further, at recombinant HIV-1-RT, the IC50 is 24 ± 1 µM. On the same counts, the results for `CCCCCCCCCCCCCCCCCCC/C=C\CCCC(=O)O` [2a, (5Z)-5-Pentacosenoic acid] are above 500 µM and 38 ± 1 µM. In the case of `CCCCCCCCCCCCCCCCCCCCCCC#CC(=O)O` [2-Pentacosynoic acid], at recombinant HIV-1-RT, the IC50 was determined as 566 ± 1 µM. Consider `CCCCCCCCCCC#CCCCCC(=O)O` [6-Heptadecynoic acid], for which, at recombinant HIV-1-RT, the IC50 is above 1000 µM.
